Screening results from PubChem BioAssay.
Cl transport mod: KCC2 cotransporter modulators, thallium flux, primary screen, cell-based, HEK293 KCC2, FluoZin-2 fluorescence, MLSMR. KCC2 cells, thallium flux FluoZin-2 fluorescence. B-score of Tl+ flux slope (higher = more flux/activation; lower = inhibition) at 10 µM. 190,000 compounds, 2.2% hits;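 active = thallium flux slope and its plate-corrected score both differing from the plate sample mean at a set confidence after two filtering rounds, in either direction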;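 note: slope of fluorescence scaled to starting intensity during 10 to 20 s after thallium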
KCNK3 inh: human KCNK3 channel inhibitors, primary screen, CHO cells, FluxOR thallium flux, B-score | AID 602410, 2012 | Potassium channel subfamily K member 3 (Homo sapiens), O14649 | B-score at 10 µM | 340,000 compounds, 0.84% hits | FluxOR fluorescence; stronger effect = lower value;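 active = B-score under library mean minus 4 SD, starting fluorescence ratio at most library mean plus 5 SD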;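 note: more negative B-score means stronger inhibition of thallium flux through KCNK3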
Target sequence (O14649 whole entry, looked up): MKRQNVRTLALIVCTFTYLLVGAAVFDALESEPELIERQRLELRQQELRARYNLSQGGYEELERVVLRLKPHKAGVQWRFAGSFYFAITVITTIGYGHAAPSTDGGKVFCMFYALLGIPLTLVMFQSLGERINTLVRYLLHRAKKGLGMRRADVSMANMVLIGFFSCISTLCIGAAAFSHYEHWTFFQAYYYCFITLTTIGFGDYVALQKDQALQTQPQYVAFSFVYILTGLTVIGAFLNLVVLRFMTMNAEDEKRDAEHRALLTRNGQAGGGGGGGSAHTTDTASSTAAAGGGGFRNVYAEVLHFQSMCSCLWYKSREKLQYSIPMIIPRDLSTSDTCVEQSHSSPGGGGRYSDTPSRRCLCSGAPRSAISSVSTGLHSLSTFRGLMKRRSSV
KCNQ1 pot: potentiators or activators of KCNQ1 channel, primary screen, cell-based, thallium flux, high-throughput; Potassium voltage-gated channel subfamily KQT member 1 (Homo sapiens), P51787; CHO-K1 KCNQ1, thallium flux FluxOR fluorescence; stronger effect = higher value; B-score at 10 µM; 310,000 compounds, 0.35% hits; AID 2648, 2010;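 active = fluorescence ratio B-score, a plate-corrected score, at least three library SD, with initial intensity B-score within 5 SD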
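Schedule – 37 °C overnight plating, 90-min dark dye load, 20-min compound pretreatment · System – stable KCNQ1 CHO-K1 line · Probe or stimulus – thallium- and potassium-containing depolarizing buffer · Measured by – kinetic FluxOR fluorescence, 10 s baseline plus 110 s post-stimulus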
hERG rescue: hERG rescue from dofetilide block, primary screen, cell-based, CHO-hERG, FluxOR thallium flux, dofetilide IC70; AID 1511, 2009; activation (rescue from dofetilide block), less the hit threshold, % at 10 µM; dofetilide IC70 present; 310,000 compounds, 0.51% hits; Voltage-gated inwardly rectifying potassium channel KCNH2 (Homo sapiens), Q12809;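 active = activation above the mean of controls blocked by dofetilide plus 5 SD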;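 note: thallium influx through hERG after potassium depolarization seen as dye fluorescence rise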
KCNK9 inh: KCNK9 potassium channel inhibitors, primary screen, HEK293 cells, thallium flux. Potassium channel subfamily K member 9 (Homo sapiens), Q9NPC2. FluxOR thallium flux fluorescence; stronger effect = lower value. B-score at 10 µM. 310,000 compounds, 1.2% hits;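 active = ratio B-score over 3 SD below the library mean, with starting fluorescence within 5 SD of its mean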;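 note: negative B-score means less thallium flux so channel inhibition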
KCNQ1 block: inhibitors of human KCNQ1 channel, primary screen, cell-based, thallium flux, high-throughput; Potassium voltage-gated channel subfamily KQT member 1 (Homo sapiens), P51787; CHO-K1 KCNQ1, FluxOR thallium flux fluorescence; stronger effect = higher value; B-score at 10 µM; 310,000 compounds, 1.3% hits;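 active = compounds whose thallium flux B-score, printed positive for inhibition, exceeds three library SD while starting fluorescence stays within three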;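 note: channel opened by potassium depolarization with thallium stimulus after 20 min compound exposure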
Numbers without * were called inactive; i = inactive; . = no result shown. This is a sample that favours compounds with a hit; in the whole collection about 4.1% have one here.

SMILES | Cl transport mod | KCNK3 inh | KCNQ1 pot | hERG rescue | KCNK9 inh | KCNQ1 block
COC(=O)c1c(C)nc(C)c(C(=O)OC)c1-c1cccs1 | -0.637 | i | i | 8.1* | i | i
NC1=NN(c2c(Cl)cc(Cl)cc2Cl)C(=O)C1 | . | i | . | . | . | .
Cc1ccc(-n2ncc3c2CCCC3NC(=O)c2ccoc2)cc1C (stereo not given) | . | i | i | -8.1 | i | i
O=C1CC(c2cccs2)c2cc3c(cc2N1)OCO3 (stereo not given) | -0.114 | i | i | -7.6 | i | i
CC(C)CCOc1ccc(-c2c(=O)n(OCc3ccc([N+](=O)[O-])cc3)c3ccccc3[n+]2[O-])cc1 | . | i | i | -3.4 | -6.64* | i
CCOC(=O)c1ccc(NC(=O)c2nn(CC)cc2Br)cc1 | -1.23 | i | i | -3.1 | i | i
CC(C)N(Cc1ccccc1)C(=S)Nc1ccc(F)cc1 | 0.0519 | i | i | 13.8* | i | i
C=CCn1c(SCc2csc(-c3ccc(C)cc3)n2)nnc1-c1ccccc1OC | -2.38 | i | i | -19.6 | i | 6*
O=C(OCc1nnc(-c2ccc([N+](=O)[O-])cc2)o1)c1ccc(F)c(S(=O)(=O)N2CCOCC2)c1 | . | i | . | . | . | .
N#Cc1c(NC(=O)COC(=O)C2CC3C=CC2C3)oc(-c2ccccc2)c1-c1ccccc1 (stereo not given) | . | i | i | -17.8 | i | 10*
CCOc1ccc(NC(=O)CC2CC(C)(C)OC2=O)cc1 (stereo not given) | 0.723 | i | i | -3.7 | i | i
CCOC(=O)C1=C(C)N=C2SC(C)C(=O)N2C1c1ccccc1 (stereo not given) | -1.43 | i | i | -13.6 | i | i
O=C(COc1cccc2ccccc12)NNC(=O)c1cnccn1 | -0.2 | i | i | -11.7 | i | i
Cc1cccc(CNC(=O)c2ccc(NC(=O)C3=CSCCO3)cc2)c1 | . | i | i | -10.5 | i | i
O=C(NNC(=O)c1ccncc1)Nc1ccc([N+](=O)[O-])cc1 | 0.863 | i | i | -2.7 | i | 7*
Cc1ccccc1C(=O)Nc1ccccc1N1CCN(C(=O)c2ccccc2)CC1 | . | i | i | -20.0 | i | i
COc1ccc(NC(=O)c2ccc(Cl)c(S(=O)(=O)N3CC(C)OC(C)C3)c2)cn1 (stereo not given) | . | i | . | . | . | .
COc1ccc2nc(NC(=O)CN(C)S(=O)(=O)c3cccs3)sc2c1 | -0.759 | i | i | -3.9 | i | i
Cc1[nH]n(-c2ccccc2)c(=O)c1N=Nc1ccc(C(N)=O)cc1 | . | i | i | 10.4* | i | i
CCN1CCN(CCNC(=O)c2cc(Cl)c(NC(=O)C3=C(C)OCCS3)cc2OC)CC1 | . | i | i | -6.7 | i | i
COc1ccc(CCNC(=O)C/C(C)=N/NC(=O)c2cnccn2)cc1 | . | i | i | -3.4 | i | i
O=[N+]([O-])c1ccc2c(c1)C=C1CCCCC1(N1CCCCC1)O2 (stereo not given) | -0.66 | i | i | -8.0 | -7.44* | i
CCc1nnc(NC(=O)CN2CCN(S(C)(=O)=O)CC2)s1 | . | i | i | -4.6 | i | i
COc1cccc(CN2CCNC(=O)C2CC(=O)NCCCN2CCCC2=O)c1 (stereo not given) | . | i | i | -5.7 | i | i
CCN1CCN(S(=O)(=O)c2ccc(OC)c(NC(=O)c3ccccc3F)c2)CC1 | . | i | i | -6.8 | i | i
SMILES | Cl transport mod | KCNK3 inh | KCNQ1 pot | hERG rescue | KCNK9 inh | KCNQ1 block
C[C@@H]1C2CC(C/C2=N\NC(=O)c2ccncc2)C1(C)C (stereo not given in full) | . | i | i | -5.5 | i | i
Cc1ccc(OCC(=O)Nc2oc(-c3ccccc3)c(-c3ccccc3)c2C#N)cc1 | -0.486 | i | i | -3.8 | i | 6*
O=C(O)c1ccc2c(c1)C(=O)N(c1cc([N+](=O)[O-])ccn1)C2=O | . | i | i | 5.2* | i | i
CSCC[C@H](NC(=O)[C@@H]1Cc2ccccc2CN1)C(=O)NC[C@H]1CC[C@H](C(=O)O)CC1 | . | i | i | -8.5 | i | i
O=[N+]([O-])c1cc(Cl)cc(/C=N/NC(=S)Nc2ccc(S(=O)(=O)N3CCOCC3)cc2)c1O | -2.69 | i | i | -1.2 | i | 8*
CN1CC(=O)N(CC(=O)Nc2ccc(Cl)c(C(F)(F)F)c2)C1=O | -1.1 | i | i | 4.6* | i | i
CN(Cc1nccn1C)C(=O)c1cc(COc2cccc(C(F)(F)F)c2)on1 | . | i | i | -2.8 | i | i
CCCCN(C(=O)c1ccc(N(C)S(=O)(=O)c2ccc(C)cc2)cc1)c1c(N)n(CC(C)C)c(=O)[nH]c1=O | . | i | . | . | . | .
COc1cccc(C(=O)OCC(=O)N2CCC(Cc3ccccc3)CC2)c1OC | . | i | . | . | . | .
S=C(Nc1ccc(N2CCOCC2)cc1)Nc1ccc2nc(-c3ccco3)c(-c3ccco3)nc2c1 | . | i | i | -25.4 | -7.13* | 6*
CC(=O)/C=C\c1cn(-c2ncc(C(F)(F)F)cc2Cl)c2ccccc12 | . | i | i | -9.8 | i | 6*
OC(c1ccc(F)cc1)(C1CCCCC1)C(CN1CCOCC1)c1ccccc1 (stereo not given) | . | i | i | -6.6 | i | 8*
CC(NC(=O)c1ccco1)C(=O)N1CCN(c2cccc(C(F)(F)F)c2)CC1 (stereo not given) | . | i | . | . | . | .
O=C(CCN1CCOCC1)NNC(=S)NC(=O)c1ccc(Br)cc1 | 1.43 | i | i | -17.6 | i | 6*
COc1cc(Cl)ccc1OCc1cc(C(=O)N(C)C2CC(C)(C)NC(C)(C)C2)no1 | . | i | i | -4.9 | i | i
C=CCCCN(Cc1ccccc1)S(=O)(=O)c1ccccc1Br | 0.226 | i | i | -16.5 | -7.71* | i
Cc1nnc(N/N=C/c2cc([N+](=O)[O-])c(N3CCC(C)CC3)cc2N2CCC(C)CC2)n1N | -0.9 | i | i | -13.7 | i | 10*
COc1ccccc1Nc1ncc(-c2cccs2)s1 | 3.12* | i | i | -3.2 | i | i
COc1cccc(C=NCCCN=Cc2cccc(OC)c2O)c1O | . | i | i | 5.7* | i | i
CCOC(=O)c1c(C)oc2c(F)c(F)c(F)c(F)c2c1=O | -1.76 | i | i | -23.0 | i | 7*
Cc1nn(CCc2nn[nH]n2)c2nc(-c3ccc(C4CCCCC4)cc3)cc(C(F)(F)F)c12 | -1.48 | i | 50* | -16.2 | i | i
